# Source: paper PMC4633020 (Journal of medicinal chemistry, 2015)
# “Also recorded” adds a separate entry of the source.
# Assays:
# PBP2a of S. aureus = PBP2a of S. aureus (Staphylococcus aureus, UniProt P07944); test: BOCILLIN FL binding assay for PBP2a; conditions: at concentrations of up to 100 μg/mL
# [1] = test system: PBPs in the E. faecium membrane fractions; test: PBP inhibition in E. faecium membrane fractions; format: binding; conditions: data less clear due to low PBP copy numbers
# E. faecium NCTC 7171 = test: MIC, broth microdilution; format: cell-based, Enterococcus faecium; conditions: for MIC: Enterococcus faecium, NCTC7171, E. faecium NCTC 7171
# [2] = test system: other bacteria in the ESKAPE panel; test: Antibacterial screening against the ESKAPE panel; format: cell-based; conditions: result in words
# PBP5fm of E. faecium = test: BOCILLIN FL binding assay for PBP5fm; conditions: at up to 100 μg/mL
# Method in brief: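 Recombinant PBP5 (aa 34-678, E. faecium D63r) carried an N-terminal His-tag, was expressed in E. coli BL21(DE3), and was purified by anion exchange then metal chelate column. Enzyme (40 μM final) was preincubated with test compound in 25 mM Hepes, 1 M NaCl, pH 7.0 at 37 °C. BOCILLIN FL (30 μM final) was then added, with incubations of 20 min. Labelling was read by 12% SDS-PAGE fluorescence scan and band quantitation against a no-inhibitor control.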
# [3] = In vitro metabolic stability in human liver S9; format: in vitro ADME; conditions: calculated from in vitro half-life in human liver S9
# E. faecium NCTC7171 = test: Macromolecular synthesis assays; format: cell-based, Enterococcus faecium; conditions: 2 × MIC (8 μg/mL), 120 min
# transcription = test: In vitro transcription assay; format: biochemical; conditions: T7 transcription kit
# [4] = test system: transcription and translation (β-galactosidase expression); test: Tandem in vitro transcription and translation assay; format: biochemical, Escherichia coli; conditions: E. coli S30 extract
# Hemolysis assay = conditions: red blood cells
# [5] = test system: E. faecium 119-39A (Van S); test: MIC, additional E. faecium strains; format: cell-based; conditions: Enterococcus faecium
# E. faecium ATCC BAA 2127 = test: MIC, additional E. faecium strains; format: cell-based; conditions: Enterococcus faecium, BAA2127
# E. faecium C9 = test: MIC, additional E. faecium strains; format: cell-based; conditions: Enterococcus faecium
# Chain of PBP2a of S. aureus (P07944 whole entry): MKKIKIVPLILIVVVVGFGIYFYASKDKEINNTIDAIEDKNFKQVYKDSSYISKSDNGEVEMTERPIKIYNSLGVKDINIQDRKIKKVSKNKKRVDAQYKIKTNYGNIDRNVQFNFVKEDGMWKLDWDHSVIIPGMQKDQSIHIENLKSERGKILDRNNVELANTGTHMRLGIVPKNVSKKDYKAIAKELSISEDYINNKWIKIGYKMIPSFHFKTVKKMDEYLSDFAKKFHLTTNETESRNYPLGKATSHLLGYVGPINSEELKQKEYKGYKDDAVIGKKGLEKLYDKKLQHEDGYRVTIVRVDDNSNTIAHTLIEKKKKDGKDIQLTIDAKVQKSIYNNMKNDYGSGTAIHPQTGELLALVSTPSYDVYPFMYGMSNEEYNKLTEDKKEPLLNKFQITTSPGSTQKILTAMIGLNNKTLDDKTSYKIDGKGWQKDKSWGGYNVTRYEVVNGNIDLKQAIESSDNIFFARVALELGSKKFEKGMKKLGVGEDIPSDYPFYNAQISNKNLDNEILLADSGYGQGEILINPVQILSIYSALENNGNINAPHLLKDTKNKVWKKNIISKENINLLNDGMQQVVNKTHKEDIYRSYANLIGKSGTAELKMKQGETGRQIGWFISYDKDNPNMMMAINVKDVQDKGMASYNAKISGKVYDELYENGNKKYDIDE
smiles,measurement,setting,value
"CC1=C(C(N)=O)C(c2ccc(C(C)C)cc2)n2nc(SCc3ccccc3)nc2N1 (stereo not drawn) [Compound 1, 2-(Benzylthio)-7-(4-isopropylphenyl)-5-methyl-4,7-dihydro-[1,2,4]triazolo[1,5-a]pyrimidine-6-carboxamide]",inhibition of recombinant PBP2a,PBP2a of S. aureus,no inhibition; also recorded: did not inhibit
same,inhibition of PBPs in E. faecium membranes,[1],did not inhibit
same,MIC,E. faecium NCTC 7171,≤ 8 µg/mL
same,antibacterial activity against the other bacteria in the ESKAPE panel,[2],No antibacterial activity
same,inhibition of PBP5fm,PBP5fm of E. faecium,no inhibition; also recorded: did not inhibit
same,Apparent intrinsic clearance,[3],11.1 mLmin^−1kg^−1
"CC1=C(C(N)=O)C(c2ccc(N(C)C)cc2)n2nc(SCc3ccccc3)nc2N1 (stereo not drawn) [Compound 16, 2-(Benzylthio)-7-(4-dimethylaminophenyl)-5-methyl-4,7-dihydro[1,2,4]triazolo[1,5-a]pyrimidine-6-carboxamide]",inhibition of peptidoglycan biosynthesis,"E. faecium NCTC7171; D-[2,3-3H]-alanine incorporation",notable inhibition
same,inhibition of translation (protein synthesis),"E. faecium NCTC7171; L-[4,5-3H]-leucine incorporation",did not inhibit
same,inhibition of transcription (RNA synthesis),"E. faecium NCTC7171; [5,6-3H]-uridine incorporation",did not inhibit
same,inhibition of replication (DNA synthesis),E. faecium NCTC7171; [methyl-3H]-thymidine incorporation,did not inhibit
same,MIC,E. faecium NCTC 7171,≤ 8 µg/mL
same,effect on in vitro transcription,transcription,did not show any effect
same,effect on in vitro transcription and translation,[4],did not show any effect
same,Apparent intrinsic clearance,[3],<10.4 mLmin^−1kg^−1
same,hemolysis at 64 μg/mL,Hemolysis assay,1 to 2%
"CC1=C(C(N)=O)C(c2ccc(N(C)C)cc2)n2nc(SCc3ccc(C#N)cc3)nc2N1 (stereo not drawn) [Compound 84, 2-(4-Cyanobenzylthio)-7-(4-dimethylaminophenyl)-5-methyl-4,7-dihydro-[1,2,4]triazolo[1,5-a]pyrimidine-6-carboxamide]",inhibition of recombinant PBP2a,PBP2a of S. aureus,lacked the ability to inhibit; also recorded: did not inhibit
same,inhibition of PBPs in E. faecium membranes,[1],did not inhibit
same,antibacterial activity against E. faecium (in words),"E. faecium NCTC 7171; SAR discussion, E. faecium NCTC 7171",as active as compound 1
same,inhibition of PBP5fm,PBP5fm of E. faecium,lacked the ability to inhibit; also recorded: did not inhibit
same,Apparent intrinsic clearance,[3],<10.4 mLmin^−1kg^−1
same,hemolysis at 64 μg/mL,Hemolysis assay,1 to 2%
CN[C@H](CC(C)C)C(=O)N[C@H]1C(=O)N[C@@H](CC(N)=O)C(=O)N[C@H]2C(=O)N[C@H]3C(=O)N[C@H](C(=O)N[C@H](C(=O)O)c4cc(O)cc(O)c4-c4cc3ccc4O)[C@H](O)c3ccc(c(Cl)c3)Oc3cc2cc(c3O[C@@H]2O[C@H](CO)[C@@H](O)[C@H](O)[C@H]2O[C@H]2C[C@](C)(N)[C@H](O)[C@H](C)O2)Oc2ccc(cc2Cl)[C@H]1O [vancomycin],MIC,[5],0.5 µg/mL
same,MIC,E. faecium ATCC BAA 2127,1 µg/mL
same,MIC,E. faecium C9,2 µg/mL
